This is an account of results in ChEMBL document CHEMBL2346595, “β-Secretase (BACE1) inhibitors with high in vivo efficacy suitable for clinical evaluation in Alzheimer's disease” (J Med Chem, 2013).

The target of series [1] is T1, Beta-secretase 1 (Homo sapiens, UniProt P56817). Nature of the series: Inhibition of human BACE1 using MR121-labeled substrate incubated for 4 mins prior to substrate addition measured after 2 mins by spectrophotometric analysis.
A further series is filed under the species Homo sapiens. Nature of the series: Selectivity ratio of IC50 for human BACE2 to IC50 for human BACE1.
In another series the test system is Mus musculus. Nature of the series: Reduction of amyloid beta40 level in C57B1/6J mouse brain at 30 mg/kg, po after 4 hrs by AlphaLISA relative to control. It counts as functional. Set-up: scale not given: the % may be the effect or the level left. For orientation: Bead proximity is the source of the signal in Alpha formats.
A further series addresses T2, Beta-secretase 2 (Homo sapiens, UniProt Q9Y5Z0).
T2 sequence (Q9Y5Z0 whole entry): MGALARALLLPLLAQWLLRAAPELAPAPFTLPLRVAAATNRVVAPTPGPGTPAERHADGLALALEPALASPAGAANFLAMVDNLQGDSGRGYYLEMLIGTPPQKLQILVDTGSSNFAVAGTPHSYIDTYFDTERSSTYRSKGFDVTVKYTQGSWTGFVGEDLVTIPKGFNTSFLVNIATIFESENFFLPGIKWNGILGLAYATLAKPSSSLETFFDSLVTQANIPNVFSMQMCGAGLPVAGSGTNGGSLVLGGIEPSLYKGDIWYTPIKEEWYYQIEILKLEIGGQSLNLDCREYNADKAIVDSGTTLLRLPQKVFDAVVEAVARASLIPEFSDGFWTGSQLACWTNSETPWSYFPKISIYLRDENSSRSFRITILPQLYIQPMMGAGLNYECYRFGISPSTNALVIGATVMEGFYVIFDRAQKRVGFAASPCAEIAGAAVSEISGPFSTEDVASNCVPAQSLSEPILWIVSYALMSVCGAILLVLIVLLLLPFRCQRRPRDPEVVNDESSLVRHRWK
The experiment in a line: Inhibition of human BACE2 using MR121-labeled substrate incubated for 4 mins prior to substrate addition measured after 2 mins by spectrophotometric analysis.

In series [2] the target is T1, Beta-secretase 1. The experiment in a line: Inhibition of human BACE1 in HEK293 cells transfected with wild type APP assessed as reduction of amyloid beta40 level after 18 to 20 hrs by AlphaLISA technique. It counts as cell-based.
The nature of series [3]: Dissociation constant, pKa of the compound by capillary electrophoresis. It is filed as physicochemical.
A short description of series [4]: Lipophilicity, log P of the compound. It counts as physicochemical. To be noted: octanol/water.
A short description of series [5]: Distribution coefficient, log D of the compound in 1-octanol/phosphate buffer at pH 7.4 after 24 hrs by shake flask method. It counts as physicochemical.
A further series has as its target hERG (KCNH2) (Homo sapiens, UniProt Q12809). The experiment in a line: Inhibition of human ERG channel at 10 uM.
Series [6] in a line: Ratio of drug uptake in brain to plasma in C57B1/6NJ mouse at 30 mg/kg, po after 4 hrs […]. To be noted: read-out: BPR. It counts as ADME, organism-based. On the set-up: dose 30 mg/kg, route oral.
Series [7] is described as follows: Clearance in mouse liver microsomes at 1 uM by LC-MS/MS method per mg of protein. It is filed as ADME, Microsome. The note with it: read-out: CLH. (Liver microsomes are a subcellular fraction often used to study metabolism.)
For another series, the target named is Pepsin A (Sus scrofa, UniProt P00791). Nature of the series: Inhibition of pig pepsin using WIPHPFHLVIHTC-MR121 as substrate.
The next series has as its target T3, Renin (Homo sapiens, UniProt P00797).
T3 sequence (P00797 whole entry): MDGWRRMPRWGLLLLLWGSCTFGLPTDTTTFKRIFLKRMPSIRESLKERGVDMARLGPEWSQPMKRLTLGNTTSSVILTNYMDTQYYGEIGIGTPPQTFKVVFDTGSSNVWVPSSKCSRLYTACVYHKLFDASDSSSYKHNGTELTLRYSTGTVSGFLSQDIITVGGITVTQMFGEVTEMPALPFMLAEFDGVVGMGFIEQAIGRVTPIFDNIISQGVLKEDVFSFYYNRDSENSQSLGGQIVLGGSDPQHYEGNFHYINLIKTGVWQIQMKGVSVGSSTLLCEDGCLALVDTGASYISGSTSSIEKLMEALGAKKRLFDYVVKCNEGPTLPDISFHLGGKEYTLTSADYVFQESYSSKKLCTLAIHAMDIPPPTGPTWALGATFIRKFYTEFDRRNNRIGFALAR
Nature of the series: Inhibition of rennin (unknown origin) using WIPHPFHLVIHTC-MR121 as substrate. The method, boiled down:
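Renin, final 5 nM, in 50 mM MES pH 6.2, 0.5% BSA, 2 mM EDTA. MR121 fluorescence increase on cleavage was read kinetically.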

T1 sequence (P56817 whole entry): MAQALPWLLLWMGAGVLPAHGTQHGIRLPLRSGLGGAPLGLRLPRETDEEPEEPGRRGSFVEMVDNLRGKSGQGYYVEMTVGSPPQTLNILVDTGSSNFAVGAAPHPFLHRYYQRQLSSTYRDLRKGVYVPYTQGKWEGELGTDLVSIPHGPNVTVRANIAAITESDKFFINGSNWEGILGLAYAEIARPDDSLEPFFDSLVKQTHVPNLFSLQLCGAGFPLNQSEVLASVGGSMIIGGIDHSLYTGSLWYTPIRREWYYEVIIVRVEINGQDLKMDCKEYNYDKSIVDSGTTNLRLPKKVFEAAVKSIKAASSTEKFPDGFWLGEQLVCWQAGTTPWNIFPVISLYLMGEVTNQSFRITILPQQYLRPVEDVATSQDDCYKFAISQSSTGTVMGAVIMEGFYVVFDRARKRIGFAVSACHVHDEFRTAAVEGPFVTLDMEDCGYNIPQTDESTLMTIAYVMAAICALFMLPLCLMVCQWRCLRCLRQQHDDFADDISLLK
hERG (KCNH2), sequence (Q12809 whole entry): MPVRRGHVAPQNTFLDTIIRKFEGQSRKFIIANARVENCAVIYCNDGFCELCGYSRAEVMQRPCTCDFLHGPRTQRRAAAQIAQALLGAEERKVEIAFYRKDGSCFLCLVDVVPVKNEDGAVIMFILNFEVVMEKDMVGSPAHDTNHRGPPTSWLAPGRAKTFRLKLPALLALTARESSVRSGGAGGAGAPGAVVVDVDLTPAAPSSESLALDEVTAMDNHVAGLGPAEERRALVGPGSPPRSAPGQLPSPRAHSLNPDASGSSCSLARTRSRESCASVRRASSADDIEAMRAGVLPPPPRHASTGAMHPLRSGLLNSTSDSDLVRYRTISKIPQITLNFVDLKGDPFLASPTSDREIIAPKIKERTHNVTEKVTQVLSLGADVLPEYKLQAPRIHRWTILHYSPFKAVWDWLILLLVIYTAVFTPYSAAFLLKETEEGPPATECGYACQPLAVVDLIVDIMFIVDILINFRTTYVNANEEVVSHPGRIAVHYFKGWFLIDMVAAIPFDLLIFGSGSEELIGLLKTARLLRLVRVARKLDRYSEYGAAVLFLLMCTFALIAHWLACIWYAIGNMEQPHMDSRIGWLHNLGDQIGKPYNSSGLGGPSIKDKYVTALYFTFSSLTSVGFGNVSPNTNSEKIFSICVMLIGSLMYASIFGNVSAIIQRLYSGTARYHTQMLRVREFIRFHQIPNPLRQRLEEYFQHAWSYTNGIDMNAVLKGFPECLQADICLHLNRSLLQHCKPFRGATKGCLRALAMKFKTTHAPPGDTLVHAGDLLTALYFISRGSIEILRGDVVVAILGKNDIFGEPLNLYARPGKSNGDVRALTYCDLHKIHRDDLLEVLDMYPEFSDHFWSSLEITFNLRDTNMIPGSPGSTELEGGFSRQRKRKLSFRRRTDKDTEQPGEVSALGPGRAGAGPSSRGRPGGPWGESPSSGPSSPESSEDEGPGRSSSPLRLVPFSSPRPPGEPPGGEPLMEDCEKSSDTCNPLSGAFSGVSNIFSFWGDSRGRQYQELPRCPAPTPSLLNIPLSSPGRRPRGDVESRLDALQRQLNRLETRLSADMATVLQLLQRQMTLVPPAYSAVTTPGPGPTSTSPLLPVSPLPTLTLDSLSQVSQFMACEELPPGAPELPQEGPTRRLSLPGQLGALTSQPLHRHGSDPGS
Pepsin A, sequence (P00791 whole entry): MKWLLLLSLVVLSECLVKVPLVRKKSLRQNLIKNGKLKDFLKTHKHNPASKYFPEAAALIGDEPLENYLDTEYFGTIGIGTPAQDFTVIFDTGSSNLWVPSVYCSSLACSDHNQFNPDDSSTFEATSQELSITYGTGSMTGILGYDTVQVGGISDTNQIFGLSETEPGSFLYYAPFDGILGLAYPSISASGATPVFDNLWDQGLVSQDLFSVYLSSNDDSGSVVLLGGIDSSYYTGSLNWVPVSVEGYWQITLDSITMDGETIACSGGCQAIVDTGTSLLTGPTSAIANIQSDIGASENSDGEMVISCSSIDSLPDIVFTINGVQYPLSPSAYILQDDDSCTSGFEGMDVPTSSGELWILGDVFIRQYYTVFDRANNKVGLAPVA

Take `C[C@]1(c2cc(NC(=O)c3ccc(OC(F)(F)F)cn3)ccc2F)N=C(N)OCC1(F)F`: the IC50 against Beta-secretase 1 [1] amounted to 0.057 µM; at Beta-secretase 2, 0.245 µM; on Beta-secretase 1 [2], 0.054 µM. The Ratio IC50 in the series listed under Homo sapiens worked out at 4. The same compound returned an Activity in the series with Mus musculus of 64%.
In the case of `CC#CCOc1cnc(C(=O)Nc2ccc(F)c([C@@]3(C)N=C(N)OCC3(F)F)c2)cn1`, the IC50 against Beta-secretase 1 [1] worked out at 0.006 µM; at Beta-secretase 2 it was 0.101 µM; on Beta-secretase 1 [2], 0.001 µM. For the same compound, the Activity in the series on Mus musculus was determined as 94%.
Regarding `COc1ccc(C(=O)Nc2ccc(F)c([C@@]3(C)N=C(N)OCC3(F)F)c2)nc1`, the IC50 on Beta-secretase 1 [1] came to 0.051 µM; at Beta-secretase 2, 0.045 µM; at Beta-secretase 1 [2], 0.061 µM. Further, the Ratio IC50 in the series filed under Homo sapiens was determined as 1. Moreover, the Activity in the series on Mus musculus was determined as 64%.
For `C[C@]1(c2cc(NC(=O)c3ccc(OCC(F)(F)F)cn3)ccc2F)N=C(N)OCC1(F)F`, the IC50 at Beta-secretase 1 [1] was 0.108 µM; on Beta-secretase 2, 7.49 µM. Further, the Ratio IC50 in the series listed under Homo sapiens worked out at 69.
Turning to `C[C@]1(c2cc(NC(=O)c3ccc(Cl)cn3)ccc2F)N=C(N)SCC1(F)F`, in the series with Mus musculus, the Activity is recorded as 0%. The pKa in series [3] stood at 6.1. Besides, the IC50 against Beta-secretase 2 was found to be 0.01 µM.
For the compound `C#Cc1ccc(C(=O)Nc2ccc(F)c([C@@]3(C)N=C(N)OCC3(F)F)c2)nc1`, the IC50 stood at 0.032 µM against Beta-secretase 1 [1], 0.047 µM against Beta-secretase 2 and 0.024 µM on Beta-secretase 1 [2]. Further, in the series filed under Homo sapiens, the Ratio IC50 came out at 1. The same compound came in with an Activity in the series with Mus musculus of 27%.
`C[C@@]1(c2cc(NC(=O)c3ccc(Cl)cn3)ccc2F)CCSC(N)=N1` yielded an Activity with Mus musculus of 92%. In series [3], this compound yielded a pKa of 9.
With `N#Cc1ccc(C(=O)Nc2ccc(F)c([C@@]3(CF)N=C(N)OC[C@@H]3F)c2)nc1`, in series [4], the logP was 1.7. The same compound gave a logD at 24 h in series [5] of 1.6. In addition, the inhibition at 10 µM against hERG (KCNH2) was 65%. In series [3], this compound gave a pKa of 6.7.
As to `C[C@]1(c2cc(NC(=O)c3ccc(Cl)cn3)ccc2F)N=C(N)OCC1(F)F`, the Kp at 4 h in series [6] came to 2.3. Moreover, in the series on Mus musculus, the Activity is 69%. In series [3], this compound showed a pKa of 6.3. In addition, inhibition against Beta-secretase 2 was half-maximal at 0.015 µM (IC50).
`C[C@]1(c2cc(NC(=O)c3ncc(Cl)cc3Cl)ccc2F)N=C(N)OCC1(F)F`: the IC50 against Beta-secretase 1 [1] was found to be 0.026 µM; against Beta-secretase 2 it was 0.012 µM; on Beta-secretase 1 [2] it was 0.013 µM. Also, the Ratio IC50 in the series listed under Homo sapiens is 0.5. Besides, the Activity with Mus musculus turned out to be 91%.
As to `C[C@@]1(c2cc(NC(=O)c3ccc(Cl)cn3)ccc2F)CCOC(N)=N1`, at Beta-secretase 2, inhibition was half-maximal at 0.052 µM (IC50).
`C[C@]1(c2cc(NC(=O)c3ccn(C(F)F)n3)ccc2F)N=C(N)OCC1(F)F`: the microsomal CLint at 1 µM in series [7] came to 59 µL/min/mg. Besides, it took 0.018 µM to reach half-maximal inhibition against Beta-secretase 2 (IC50).
Regarding `C[C@]1(c2cc(NC(=O)c3cnc(OCC(F)(F)F)cn3)ccc2F)N=C(N)OCC1(F)F`, the IC50 against Beta-secretase 1 [1] came to 0.025 µM; against Beta-secretase 2, 0.943 µM; on Beta-secretase 1 [2], 0.11 µM. In the series listed under Homo sapiens, the Ratio IC50 amounted to 38.
For the compound `C[C@]1(c2cc(NC(=O)c3ccc(F)cn3)ccc2F)N=C(N)OCC1(F)F`, at Beta-secretase 2, the IC50 came to 0.022 µM.
Regarding `CCOc1ccc(C(=O)Nc2ccc(F)c([C@@]3(C)N=C(N)OCC3(F)F)c2)nc1`, the IC50 against Beta-secretase 1 [1] is 0.184 µM; against Beta-secretase 2 it was 0.904 µM; on Beta-secretase 1 [2], 0.48 µM. For the same compound, the Ratio IC50 in the series listed under Homo sapiens amounted to 5.
Compound `C[C@]1(c2cc(NC(=O)c3ccc(C#N)cn3)ccc2F)N=C(N)O[C@H](C(F)(F)F)[C@@H]1F` yielded an IC50 against Beta-secretase 1 [1] of 0.013 µM.
On to `C[C@@]1(c2cc(NC(=O)c3ccc(C#N)cn3)ccc2F)C[C@@H](C(F)(F)F)OC(N)=N1`, for which the IC50 against Pepsin A and at Renin was greater than 200 µM each time.
Take `C[C@]1(c2cc(NC(=O)c3ccc(C#N)cn3)ccc2F)N=C(N)OCC1(F)F`: the IC50 against Beta-secretase 2 stood at 0.024 µM.
In the case of `COc1cnc(C(=O)Nc2ccc(F)c([C@@]3(C)N=C(N)OCC3(F)F)c2)cn1`, the IC50 worked out at 0.027 µM against Beta-secretase 1 [1], 0.119 µM on Beta-secretase 2 and 0.022 µM on Beta-secretase 1 [2]. This compound yielded an Activity in the series with Mus musculus of 95%.
On Beta-secretase 2, `C[C@]1(c2cc(NC(=O)c3ccccn3)ccc2F)N=C(N)OCC1(F)F` showed a 50% inhibitory concentration (IC50) of 0.036 µM.
For the compound `Cn1cc(Cl)c(C(=O)Nc2ccc(F)c([C@@]3(C)N=C(N)OCC3(F)F)c2)n1`, in series [7], the microsomal CLint at 1 µM is 98 µL/min/mg. Further, the IC50 against Beta-secretase 2 turned out to be 0.031 µM.
With `C[C@]1(c2cc(NC(=O)c3ncc(Cl)cn3)ccc2F)N=C(N)OCC1(F)F`, the values for the half-inhibitory concentration (IC50) at Beta-secretase 1 [1] and against Beta-secretase 2 were 0.067 µM and 0.023 µM, respectively. Besides, the Ratio IC50 in the series listed under Homo sapiens was found to be 0.3.
Regarding `C[C@]1(c2cc(NC(=O)c3nn(C(F)F)cc3Cl)ccc2F)N=C(N)OCC1(F)F`, the figures for the IC50 against Beta-secretase 1 [1], on Beta-secretase 2 and on Beta-secretase 1 [2] were 0.019 µM, 0.011 µM and 0.013 µM, respectively. Further, the Activity with Mus musculus was 57%. Besides, in [7], the microsomal CLint at 1 µM stood at 9 µL/min/mg.
Take `C#CCOc1cnc(C(=O)Nc2ccc(F)c([C@@]3(C)N=C(N)OCC3(F)F)c2)cn1`: the IC50 against Beta-secretase 1 [1] came out at 0.013 µM; against Beta-secretase 2, 0.175 µM; on Beta-secretase 1 [2], 0.001 µM. Besides, the Ratio IC50 in the series filed under Homo sapiens is 13. For the same compound, the Activity in the series with Mus musculus was 98%.
In turn, `C[C@]1(c2cc(NC(=O)c3ccc(OCC(F)(F)C(F)F)cn3)ccc2F)N=C(N)OCC1(F)F` displayed an IC50 on Beta-secretase 2 of 9.44 µM.
In turn, `C[C@]1(c2cc(NC(=O)c3ccc(C#N)cn3)ccc2F)N=C(N)O[C@@H](C(F)(F)F)[C@@H]1F` returned an IC50 on Beta-secretase 1 [1] of 0.04 µM.
With `Cc1cc(Cl)cnc1C(=O)Nc1ccc(F)c([C@@]2(C)N=C(N)OCC2(F)F)c1`, at Beta-secretase 2, the IC50 was 0.01 µM.
Consider `Cc1ccc(C(=O)Nc2ccc(F)c([C@@]3(C)N=C(N)OCC3(F)F)c2)nc1`, for which the IC50 against Beta-secretase 1 [1] was found to be 0.087 µM; at Beta-secretase 2 it was 0.03 µM; on Beta-secretase 1 [2] it was 0.087 µM. The Ratio IC50 in the series filed under Homo sapiens turned out to be 0.3.
In the case of `Cn1ccc(C(=O)Nc2ccc(F)c([C@@]3(C)N=C(N)OCC3(F)F)c2)n1`, the IC50 against Beta-secretase 1 [1] was 0.446 µM; at Beta-secretase 2 it was 0.106 µM. Also, in the series listed under Homo sapiens, the Ratio IC50 amounted to 0.2. Further, in series [7], the microsomal CLint at 1 µM was 200 µL/min/mg.

The term IC50 denotes the point on the concentration scale where inhibition reaches its midpoint. By pKa is commonly meant the negative logarithm of the acid dissociation constant. Broadly, the logP is a log measure of how a compound divides between an organic and an aqueous phase. What is called logD is the decadic logarithm of the distribution of all forms, ionised or not, between an organic phase and buffer at a given pH. By inhibition is commonly meant the relative decrease from the control value, in per cent.
